In ChEMBL document CHEMBL4261536, “Encapsulation of nor-β-lapachone into poly(d,l)-lactide-co-glycolide (PLGA) microcapsules: full characterization, computational details and cytotoxic activity against human cancer cell lines” (Medchemcomm, 2017):
Converted amounts (≈) assume the structure as drawn. The source made the active and inactive calls. No cut-off for these calls is given here.

Experiments:
[1] = system: OVCAR-8; assay: Cytotoxicity against human OVCAR8 cells assessed as decrease in cell viability after 72 hrs by MTT assay; type: functional, cell-based; details: OVCAR-8, 72 h
Outline: (§1)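 Cells grown in RPMI 1640 with 10% FBS and penicillin/streptomycin at 37°C, 5% CO2. Seeded at 0.1×10⁶ cells/well (HCT-116: 0.7×10⁵). After 24 h, drug in DMSO added at […]; controls got DMSO. Exposure 72 h, with prostate lines read at 24, 72 and 96 h. Then MTT (0.5 mg/mL) for 3 h, formazan dissolved in DMSO, A595 expressed as % of control. IC50 by nonlinear regression from three independent experiments in triplicate.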

[2] = system: DU-145; assay: Cytotoxicity against human DU145 cells assessed as decrease in cell viability after 72 hrs by MTT assay; type: functional, cell-based; details: DU-145, 72 h; outline: as §1
[3] = system: PC-3M; assay: Cytotoxicity against human PC3M cells assessed as decrease in cell viability after 72 hrs by MTT assay; type: functional, cell-based; outline: as §1
[4] = system: SF-295; assay: Cytotoxicity against human SF295 cells assessed as decrease in cell viability after 72 hrs by MTT assay; type: functional, cell-based; details: SF-295, 72 h; outline: as §1
[5] = system: HCT-116; assay: Cytotoxicity against human HCT116 cells assessed as decrease in cell viability after 72 hrs by MTT assay; type: functional, cell-based; details: HCT-116, 72 h
Outline: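 After 24 h, drug in DMSO added at […]; controls got DMSO. Exposure 72 h, with prostate lines read at 24, 72 and 96 h. Then MTT (0.5 mg/mL) for 3 h, formazan dissolved in DMSO, A595 expressed as % of control. IC50 by nonlinear regression from three independent experiments in triplicate.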

[6] = system: PC-3; assay: Cytotoxicity against human PC3 cells assessed as decrease in cell viability after 72 hrs by MTT assay; type: functional, cell-based; details: PC-3, 72 h; outline: as §1
[7] = system: PBMC; assay: Cytotoxicity against human PBMC assessed as decrease in cell viability after 72 hrs by Alamar blue assay; type: cell-based
Outline: (§2)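 PBMC isolated from healthy volunteers' blood on Ficoll. Kept in RPMI 1640 with 20% FBS; proliferation induced with 3% phytohemagglutinin. Plated at 2×10⁴ cells/well; after 24 h, test material in PBS pH 7.4 added at […], controls got PBS. Treated 72 h, with Alamar Blue added for the final 24 h. Absorbance at 570 and 600 nm as % of control. IC50 by nonlinear regression from three independent experiments in triplicate.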

[8] = system: SF-295; assay: Cytotoxicity against human SF295 cells assessed as decrease in cell viability using compound loaded PLGA microcapsule after 72 hrs by MTT assay; type: functional, cell-based; details: SF-295, 72 h
Outline: (§3)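 Drug-loaded PLGA microparticles suspended in PBS pH 7.4 and added at […], 24 h after seeding at 0.1×10⁶ cells/well (HCT-116: 0.7×10⁵). Medium RPMI 1640 with 10% FBS, 37°C, 5% CO2. Incubated 72 h, with DU145, PC3 and PC3M read at 24, 72 and 96 h. MTT 0.5 mg/mL for 3 h, formazan in DMSO, A595 as % of control. IC50 by nonlinear regression, three independent experiments in triplicate.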

[9] = system: OVCAR-8; assay: Cytotoxicity against human OVCAR8 cells assessed as decrease in cell viability using compound loaded PLGA microcapsule after 72 hrs by MTT assay; type: functional, cell-based; details: OVCAR-8, 72 h; outline: as §3
[10] = system: HCT-116; assay: Cytotoxicity against human HCT116 cells assessed as decrease in cell viability using compound loaded PLGA microcapsule after 72 hrs by MTT assay; type: functional, cell-based; details: HCT-116, 72 h; outline: as §3
[11] = system: DU-145; assay: Cytotoxicity against human DU145 cells assessed as decrease in cell viability using compound loaded PLGA microcapsule after 72 hrs by MTT assay; type: functional, cell-based; details: DU-145, 72 h; outline: as §3
[12] = system: PC-3M; assay: Cytotoxicity against human PC3M cells assessed as decrease in cell viability using compound loaded PLGA microcapsule after 72 hrs by MTT assay; type: functional, cell-based; outline: as §3
[13] = system: PC-3; assay: Cytotoxicity against human PC3 cells assessed as decrease in cell viability using compound loaded PLGA microcapsule after 72 hrs by MTT assay; type: functional, cell-based; details: PC-3, 72 h; outline: as §3
[14] = system: PBMC; assay: Cytotoxicity against human PBMC assessed as decrease in cell viability using compound loaded PLGA microcapsule after 72 hrs by Alamar blue assay; type: cell-based; outline: as §2
[15] = system: PC-3M; assay: Cytotoxicity against human PC3M cells assessed as decrease in cell viability after 24 hrs by MTT assay; type: functional, cell-based; outline: as §1
[16] = system: PC-3M; assay: Cytotoxicity against human PC3M cells assessed as decrease in cell viability using compound loaded PLGA microcapsule after 24 hrs by MTT assay; type: functional, cell-based; outline: as §3
[17] = system: PC-3M; assay: Cytotoxicity against human PC3M cells assessed as decrease in cell viability after 96 hrs by MTT assay; type: functional, cell-based; outline: as §1
[18] = system: PC-3M; assay: Cytotoxicity against human PC3M cells assessed as decrease in cell viability using compound loaded PLGA microcapsule after 96 hrs by MTT assay; type: functional, cell-based; outline: as §3
[19] = system: PC-3; assay: Cytotoxicity against human PC3 cells assessed as decrease in cell viability after 24 hrs by MTT assay; type: functional, cell-based; outline: as §1
[20] = system: PC-3; assay: Cytotoxicity against human PC3 cells assessed as decrease in cell viability using compound loaded PLGA microcapsule after 24 hrs by MTT assay; type: functional, cell-based; outline: as §3
[21] = system: DU-145; assay: Cytotoxicity against human DU145 cells assessed as decrease in cell viability after 24 hrs by MTT assay; type: functional, cell-based; outline: as §1
[22] = system: DU-145; assay: Cytotoxicity against human DU145 cells assessed as decrease in cell viability using compound loaded PLGA microcapsule after 24 hrs by MTT assay; type: functional, cell-based; outline: as §3
[23] = system: PC-3; assay: Cytotoxicity against human PC3 cells assessed as decrease in cell viability after 96 hrs by MTT assay; type: functional, cell-based; outline: as §1
[24] = system: PC-3; assay: Cytotoxicity against human PC3 cells assessed as decrease in cell viability using compound loaded PLGA microcapsule after 96 hrs by MTT assay; type: functional, cell-based; outline: as §3
[25] = system: DU-145; assay: Cytotoxicity against human DU145 cells assessed as decrease in cell viability after 96 hrs by MTT assay; type: functional, cell-based; outline: as §1
[26] = system: DU-145; assay: Cytotoxicity against human DU145 cells assessed as decrease in cell viability using compound loaded PLGA microcapsule after 96 hrs by MTT assay; type: functional, cell-based; outline: as §3
[27] = system: PC-3M; assay: Induction of morphological changes in human PC3M cells at 11.2 uM after 24 to 72 hrs by hematoxylin/eosin staining-based light microscopic method; type: functional, cell-based
Outline: (§4)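 PC3M cells exposed to free or PLGA-encapsulated drug, then stained with hematoxylin/eosin and examined by light microscopy (400×) after 24, 48 and 72 h.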

[28] = system: PC-3M; assay: Induction of morphological changes in human PC3M cells at 5.4 uM using compound loaded PLGA microcapsule after 24 to 72 hrs by hematoxylin/eosin staining-based light microscopic method; type: functional, cell-based; outline: as §4

SMILES: COc1cccc2c1C(=O)c1c(O)c3c(c(O)c1C2=O)C[C@@](O)(C(=O)CO)C[C@@H]3O[C@H]1C[C@H](N)[C@H](O)[C@H](C)O1 [DOXORUBICIN]
- IC50 [1]: 620 nM
- IC50 [2]: 153 nM
- IC50 [3]: 368 nM

SMILES: CC1(C)CC2=C(O1)c1ccccc1C(=O)C2=O [NOR-BETA-LAPACHONE]
- IC50 [4]: 1450 nM
- IC50 [1]: 2580 nM
- IC50 [5]: 1580 nM
- IC50 [2]: 1390 nM
- IC50 [3]: 8970 nM
- IC50 [6]: 1450 nM
- IC50 [7]: 10000 nM
- IC50 [8]: 7400 nM
- IC50 [9]: 13700 nM
- IC50 [10]: 7480 nM
- IC50 [11]: 2380 nM
- IC50 [12]: 4590 nM
- IC50 [13]: 1850 nM
- IC50 [14]: 10000 nM
- IC50 [15]: 1.89 µg/mL (≈ 8.27 µM)
- IC50 [16]: 2.44 µg/mL (≈ 10.7 µM)
- IC50 [17]: 1.79 µg/mL (≈ 7.83 µM)
- IC50 [18]: 1.4 µg/mL (≈ 6.14 µM)
- Activity [19]: Active
- Activity [20]: Active
- Activity [21]: Active
- Activity [22]: Active
- Activity [23]: Active
- Activity [24]: Active
- Activity [25]: Active
- Activity [26]: Active
- Activity [27]: Active
- Activity [28]: Active
